# Shown are actives, neighbours in structure and some others; about 2.4% of the full set was active somewhere.
# IMP-1 inh – blocks Pseudomonas aeruginosa IMP-1 metallo-beta-lactamase; purified IMP-1, nitrocefin hydrolysis, epi-absorbance fluorescence; inhibition, % at 5.6 µM; actives 0.45% (n = 290,000);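 active means inhibition above the mean plus 3 SD of all compounds in the same screening run, cut at about 4.5% in these data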;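 further: 0% = IMP-1 with DMSO and 100% = DMSO wells lacking enzyme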
#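 System: Purified IMP-1 | Read-out basis: Percent enzyme inhibition | Controls: IMP-1 with DMSO as 0%, enzyme-free DMSO as 100% | Replicates: One well per compound | Doses: 5.6 µM nominal single concentration | Detection: Epi-absorbance fluorescence, 480 nm excitation, 530 nm emission | Incubation: 25 °C, 15 min preincubation, 25 min reaction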
# sPLA2-III inh – Blocks human group III sPLA2 activity; Q9NZ20; QFRET BODIPY PC-A2 liposome hydrolysis, fluorescence; inhibition, % at 12.2 µM; actives 0.56% (n = 370,000);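 active means inhibition above mean plus 3 SD of compounds lying within the high and low control bounds, cut at about 19% in these data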;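 further: 0% = median of test compound wells and 100% = no enzyme DMSO wells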
# PfM18AAP inh – blocks P. falciparum M18 aspartyl aminopeptidase | inhibition, % at 7.35 µM | AID 1822 | recombinant PfM18AAP, H-Glu-NHMec fluorogenic cleavage | actives 1.2% (n = 290,000);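 active means inhibition above the campaign mean inhibition over all tested compounds plus 3 SD, cut at about 28% in these data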;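 further: 0% = plate median of test compound wells and 100% = 2 mM ZnCl2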
# VIM-2 inhibitor – inhibitors of Pseudomonas aeruginosa VIM-2 metallo-beta-lactamase; purified VIM-2, nitrocefin hydrolysis, epi-absorbance fluorescence; inhibition, % at 5.6 µM; actives 0.89% (n = 290,000);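 active means inhibition above the mean of all tested compounds plus 3 SD, cutoff set per screening run, cut at about 7.5% in these data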;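 further: red hydrolysis product quenches plate fluorescence so inhibitors raise well fluorescence; 0% = enzyme with DMSO and 100% = DMSO without enzyme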
# VIM-2 confirm – VIM-2 inhibition, confirmation assay; shares compounds with IMP-1 inh; purified VIM-2 enzyme, nitrocefin absorbance; inhibition, % at 5.6 µM; actives 73% (n = 200); in the data active means inhibition above about 8%;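 further: 0% = enzyme with vehicle and 100% = no enzyme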
# TEM-1 inh 2 – blocks E. coli TEM-1 beta-lactamase, VIM-2 IMP-1 counter-screen | actives 50% (n = 200) | shares compounds with IMP-1 inh | inhibition, % at 5.6 µM | nitrocefin absorbance inhibition; in the data active means inhibition above about 0.66%
# Target sequence (P62593 whole entry, looked up): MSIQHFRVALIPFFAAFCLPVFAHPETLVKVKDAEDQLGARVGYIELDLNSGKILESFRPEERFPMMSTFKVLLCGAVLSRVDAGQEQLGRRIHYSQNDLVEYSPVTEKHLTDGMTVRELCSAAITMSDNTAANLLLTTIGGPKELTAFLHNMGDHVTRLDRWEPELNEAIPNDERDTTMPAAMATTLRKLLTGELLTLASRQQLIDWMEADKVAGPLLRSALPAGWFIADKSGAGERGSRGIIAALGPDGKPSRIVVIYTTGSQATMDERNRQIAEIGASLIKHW
# IMP-1 inh conf – confirmation of P. aeruginosa IMP-1 metallo-beta-lactamase inhibitors; actives 60% (n = 200); inhibition, % at 5.6 µM; shares compounds with IMP-1 inh; AID 2189; purified IMP-1 enzyme, absorbance substrate hydrolysis; in the data active means inhibition above about 4.9%;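 further: 0% = enzyme with vehicle and 100% = vehicle without enzyme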
# The depositor's hits bear a star; / = no result given.
SMILES,IMP-1 inh,sPLA2-III inh,PfM18AAP inh,VIM-2 inhibitor,VIM-2 confirm,TEM-1 inh 2,IMP-1 inh conf
O=C1/C(=C\c2cc(Cl)c(O)c(Cl)c2)SC(=S)N1Cc1ccccc1,18*,-13,5,18*,18*,54*,14*
CCCc1cc(=O)oc2cc(C)cc(OCC(=O)NC3CCN(Cc4ccccc4)CC3)c12,-3,-6,0,4,/,/,/
COc1ccc(-c2occ(C(=O)O)c2C(=O)O)cc1,26*,1,2,10*,18*,-4,22*
CC[n+]1ccc(/C=C/c2c[nH]c3ccccc23)cc1,5.6*,-28,1,8.2*,8.1*,2.7*,4
Cc1cccc(OCc2nnc(SCC(=O)Nc3ccc(C)c(C)c3)o2)c1,-3,8,1,-2,/,/,/
C/C(=N\Nc1ncnc2sc(C)c(C)c12)c1ccccn1,13*,-1,19,14*,38*,7.1*,4
CC(C)C(CCN1C(=O)c2ccccc2C1=O)c1ccco1 (centres undefined),7.3*,-19,7,15*,33*,-1,19*
COc1ccc(-c2c(C#N)c(N)nc3c2c(=O)n(C)c(=O)n3C)cc1,-1,8,-12,0,/,/,/
CCOC(=O)[C@]12CCCC=C1N(CCCOC)C(=O)[C@@H]2CC(=O)N1CCC(c2ccccc2)CC1,/,-3,/,/,/,/,/
Cc1c(C)n(Cc2ccc(-c3ccccc3C(=O)O)cc2)c2ccc(C(=O)N[C@@H](C)c3ccc([N+](=O)[O-])cc3)cc12,/,-41,/,/,/,/,/
CC1(C)CN(C2CCCCC2)C(=O)[C@H]1CC(=O)Nc1ccc(Br)cc1,/,10,/,/,/,/,/
C=CC#CC[N+]1(CC#Cc2ccccc2)CCOCC1,20*,-69,4,20*,34*,-5,-3
NC(CSC(c1ccccc1)(c1ccccc1)c1ccc2c(c1)OCO2)C(=O)O (centres undefined),/,-8,/,/,/,/,/
CCC(CO)Nc1cccc2c1S(=O)(=O)N(Cc1cn(Cc3cccc(C(F)(F)F)c3)nn1)Cc1ccccc1O2 (centres undefined),/,-13,/,/,/,/,/
O=C1CCN2C=Nc3cccc4ccc1c2c34,12*,-162,17,12*,32*,28*,24*
O=C(C[C@@H]1C/C=C\C[C@H](Cc2ccc(F)cc2)C(=O)OC[C@@H](c2ccccc2)NC1=O)NCCO,/,-2,/,/,/,/,/
COc1ccc(/C=C2\SC(=O)NC2=S)cc1OC,6.8*,-44,18,12*,3,-9,-5
Cc1nn(-c2ccccc2)c(Cl)c1/C=C(\CC(=O)O)c1nc2ccccc2s1,8.4*,-11,-3,24*,37*,-5,5.5*
COc1cccc(C(=O)C(=O)c2cccc(OC)c2OC)c1OC,/,-7,/,/,/,/,/
COc1ccc(NC(=O)NS(=O)(=O)c2ccc(C)cc2)cn1,12*,-120,25,16*,0,-2,-3
CCCN1C(=O)c2cccc3c(N4CCCCC4)ccc(c23)C1=O,24*,-40,-8,32*,12*,6.5*,5.5*
COc1ccc(C2CC(c3ccc(OC)cc3)n3nc(N)nc3N2)cc1 (centres undefined),-4,1,6,-1,/,/,/
CCOC(=O)CC[C@@H]1CC[C@]2(CCCN(C(=O)c3ccc4ccccc4n3)C2)O1,/,5,/,/,/,/,/
O=C(CSc1nnc(COc2ccccc2)n1Cc1ccco1)Nc1ccc(OCc2ccccc2)cc1,/,-17,/,/,/,/,/
CCOC(=O)c1nc(NCCc2ccccc2)sc1C,-5,-2,0,0,/,/,/
SMILES,IMP-1 inh,sPLA2-III inh,PfM18AAP inh,VIM-2 inhibitor,VIM-2 confirm,TEM-1 inh 2,IMP-1 inh conf
Cc1nn(-c2ccc(F)cc2)c(Cl)c1/C=C(\CC(=O)O)c1nc2ccccc2s1,7.9*,-15,-3,32*,34*,-2,1
CCOC(=O)NC(=O)/C(C#N)=C\Nc1sccc1C(=O)OC,9.1*,-67,20,7.7*,5,-4,-1
Cc1cccc(C)c1NC(=O)CN(C)C(=O)C1CC1C (centres undefined),/,-7,/,/,/,/,/
Cn1c2ccccc2c2cc(C(=O)NNS(=O)(=O)c3ccc(F)cc3)sc21,5.0*,-31,5,7,-1,-6,-2
O=S(=O)(c1ccccc1)N1CC2CC(Br)C(Br)CC21 (centres undefined),/,15,/,/,/,/,/
CCCCNc1ccc2c3c(cccc13)C(=O)N(CCCC)C2=O,12*,-179,-4,15*,22*,63*,18*
O=C(CSc1ncn[nH]1)NCCc1ccccc1,-3,2,9,-3,/,/,/
COc1cc([N+](=O)[O-])ccc1NC(=O)COC(=O)c1c[nH]c(=O)[nH]c1=O,/,1,/,/,/,/,/
